# Source: ChEMBL document CHEMBL1122647 (J Med Chem, 1984)
# pIC50: −log10 of the molar value.
# Legend:
# [1] = system: Mus musculus; assay: In vivo antitumor activity was evaluated against L1210 leukemia implanted mice by measuring percent increase in life span after intraperitoneal administration of compound at 32 mg/kg; format: functional
# In short: (§1)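 Male B6D2F1J mice, five per group, were implanted ip with 10^5 L1210 cells on day 0. Treatment began on day 1. Drug was given ip in sterile water, twice daily on days 1-4 and 7-10, and as a single double-dose injection on days 5 and 6. Survival was recorded in days (range, and median treated/control), with % ILS derived from it. Body-weight change at 7 days was also recorded.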
# [2] = system: Mus musculus; assay: In vivo antitumor activity was evaluated against L1210 leukemia implanted mice by measuring number of survival days after intraperitoneal administration of compound at 32 mg/kg; at a range of 12-16; format: functional; in short: as §1
# [3] = system: Mus musculus; assay: In vivo antitumor activity was evaluated against L1210 leukemia implanted mice by measuring T/C median after intraperitoneal administration of compound at 32 mg/kg; T/C median=13/9; format: functional; in short: as §1
# [4] = system: Mus musculus; assay: In vivo antitumor activity was evaluated against L1210 leukemia implanted mice by measuring 7-day weight change after intraperitoneal administration of compound at 32 mg/kg; format: functional
# In short: (§2)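 Groups of five male B6D2F1J mice were inoculated ip with 10^5 L1210 cells on day 0. Starting day 1, drug in sterile water was given ip bid on days 1-4 and 7-10, with a single double-dose injection on days 5 and 6. Percent body-weight change was recorded at day 7, along with survival range, median T/C and ILS.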
# [5] = system: Mus musculus; assay: In vivo antitumor activity was evaluated against L1210 leukemia implanted mice by measuring number of survival days after intraperitoneal administration of compound at 16 mg/kg; at a range of 11-14; format: functional; in short: as §1
# [6] = system: Mus musculus; assay: In vivo antitumor activity was evaluated against L1210 leukemia implanted mice by measuring percent increase in life span after intraperitoneal administration of compound at 16 mg/kg; format: functional; in short: as §1
# [7] = molecular target: T1, Dihydrofolate reductase (Mus musculus) (UniProt P00375)
# T1 sequence (whole entry): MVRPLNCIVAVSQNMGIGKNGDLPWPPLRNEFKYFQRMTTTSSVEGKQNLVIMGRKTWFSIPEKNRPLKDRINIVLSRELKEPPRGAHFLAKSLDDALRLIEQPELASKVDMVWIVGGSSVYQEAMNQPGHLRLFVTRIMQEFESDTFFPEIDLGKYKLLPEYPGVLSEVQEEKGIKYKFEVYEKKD
# [8] = system: L1210; assay: Compound was evaluated for its cytotoxicity against the L1210 murine leukemia cell culture; format: functional; settings: Mus musculus, read-out: ID50 (the source's name)
# [9] = system: Mus musculus; assay: In vivo antitumor activity was evaluated against L1210 leukemia implanted mice by measuring T/C median after intraperitoneal administration of compound at 16 mg/kg; T/C median=12/9; format: functional; in short: as §1
# [10] = system: Mus musculus; assay: In vivo antitumor activity was evaluated against L1210 leukemia implanted mice by measuring 7-day weight change after intraperitoneal administration of compound at 16 mg/kg; format: functional; in short: as §2
# [11] = system: Mus musculus; assay: In vivo antitumor activity was evaluated against L1210 leukemia implanted mice by measuring percent increase in life span after intraperitoneal administration of compound at 0.5 mg/kg; format: functional; in short: as §1
# [12] = system: Mus musculus; assay: In vivo antitumor activity was evaluated against L1210 leukemia implanted mice by measuring 7-day weight change after intraperitoneal administration of compound at 0.5 mg/kg; format: functional; in short: as §2
# [13] = system: Mus musculus; assay: In vivo antitumor activity was evaluated against L1210 leukemia implanted mice by measuring number of survival days after intraperitoneal administration of compound at 0.75 mg/kg; at a range of 16-21; format: functional; in short: as §1
# [14] = system: Mus musculus; assay: In vivo antitumor activity was evaluated against L1210 leukemia implanted mice by measuring T/C median after intraperitoneal administration of compound at 0.75 mg/kg; T/C median=18/9; format: functional; in short: as §1
# [15] = system: Mus musculus; assay: In vivo antitumor activity was evaluated against L1210 leukemia implanted mice by measuring percent increase in life span after intraperitoneal administration of compound at 0.75 mg/kg; format: functional; in short: as §1
# [16] = system: Mus musculus; assay: In vivo antitumor activity was evaluated against L1210 leukemia implanted mice by measuring 7-day weight change after intraperitoneal administration of compound at 0.75 mg/kg; format: functional; in short: as §2
# [17] = system: Mus musculus; assay: In vivo antitumor activity was evaluated against L1210 leukemia implanted mice by measuring number of survival days after intraperitoneal administration of compound at 1 mg/kg; at a range of 3-22; format: functional; in short: as §1
# [18] = system: Mus musculus; assay: In vivo antitumor activity was evaluated against L1210 leukemia implanted mice by measuring 7-day weight change after intraperitoneal administration of compound at 1 mg/kg; format: functional; in short: as §2
# [19] = system: Mus musculus; assay: In vivo antitumor activity was evaluated against L1210 leukemia implanted mice by measuring percent increase in life span after intraperitoneal administration of compound at 1 mg/kg; format: functional; in short: as §1
# [20] = system: Mus musculus; assay: In vivo antitumor activity was evaluated against L1210 leukemia implanted mice by measuring T/C median after intraperitoneal administration of compound at 0.5 mg/kg; T/C median=16/9; format: functional; in short: as §1
# [21] = system: Mus musculus; assay: In vivo antitumor activity was evaluated against L1210 leukemia implanted mice by measuring T/C median after intraperitoneal administration of compound at 1 mg/kg; T/C median=21/9; format: functional; in short: as §1
# [22] = system: Mus musculus; assay: In vivo antitumor activity was evaluated against L1210 leukemia implanted mice by measuring number of survival days after intraperitoneal administration of compound at 0.5 mg/kg; at a range of 15-18; format: functional; in short: as §1
# [23] = system: Mus musculus; assay: In vivo antitumor activity was evaluated against L1210 leukemia implanted mice by measuring percent increase in life span after intraperitoneal administration of compound at 0.24 mg/kg; format: functional; in short: as §1
# [24] = system: Mus musculus; assay: In vivo antitumor activity was evaluated against L1210 leukemia implanted mice by measuring number of survival days after intraperitoneal administration of compound at 0.24 mg/kg at a range of 12-20; format: functional; in short: as §1
# [25] = system: Mus musculus; assay: In vivo antitumor activity was evaluated against L1210 leukemia implanted mice by measuring 7-day weight change after intraperitoneal administration of compound at 0.06 mg/kg; format: functional; in short: as §2
# [26] = system: Mus musculus; assay: In vivo antitumor activity was evaluated against L1210 leukemia implanted mice by measuring number of survival days after intraperitoneal administration of compound at 0.06 mg/kg at a range of 11-13; format: functional; in short: as §1
# [27] = system: Mus musculus; assay: In vivo antitumor activity was evaluated against L1210 leukemia implanted mice by measuring percent increase in life span after intraperitoneal administration of compound at 0.06 mg/kg; format: functional; in short: as §1
# [28] = system: Mus musculus; assay: In vivo antitumor activity was evaluated against L1210 leukemia implanted mice by measuring T/C median after intraperitoneal administration of compound at 0.12 mg/kg; T/C median=14/8; format: functional
# In short: (§3)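 Male B6D2F1J mice, five per group, were inoculated ip with 10^5 L1210 cells on day 0. Treatment began on day 1, given ip in sterile water twice daily on days 1-4 and 7-10, with a single double-dose injection on each of days 5 and 6. Read-outs were percent body weight change over 7 days, survival range in days, treated/control median survival, and percent increase in life span.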
# [29] = system: Mus musculus; assay: In vivo antitumor activity was evaluated against L1210 leukemia implanted mice by measuring T/C median after intraperitoneal administration of compound at 0.24 mg/kg; T/C median=19/8; format: functional; in short: as §1
# [30] = system: Mus musculus; assay: In vivo antitumor activity was evaluated against L1210 leukemia implanted mice by measuring 7-day weight change after intraperitoneal administration of compound at 0.12 mg/kg; format: functional; in short: as §3
# [31] = system: Mus musculus; assay: In vivo antitumor activity was evaluated against L1210 leukemia implanted mice by measuring 7-day weight change after intraperitoneal administration of compound at 0.24 mg/kg; format: functional; in short: as §2
# [32] = system: Mus musculus; assay: In vivo antitumor activity was evaluated against L1210 leukemia implanted mice by measuring percent increase in life span after intraperitoneal administration of compound at 0.12 mg/kg; format: functional; in short: as §3
# [33] = system: Mus musculus; assay: In vivo antitumor activity was evaluated against L1210 leukemia implanted mice by measuring number of survival days after intraperitoneal administration of compound at 0.12 mg/kg at a range of 12-15; format: functional; in short: as §3
smiles,measurement,setting,value
CN(Cc1cnc2nc(N)nc(N)c2n1)c1ccc(C(=O)NC(CS(=O)(=O)O)C(=O)O)cc1 (stereo unspecified),Activity,[1],44%
same,Survival days,[2],12
same,Survival days,[3],13
same,Activity,[4],-1%
same,Survival days,[5],11
same,Activity,[6],33%
same,ID50,[7],0.045 µM
same,pIC50,[8],6.47
same,Survival days,[9],12
same,Weight change,[10],2%
CN(Cc1cnc2nc(N)nc(N)c2n1)c1ccc(C(=O)N[C@@H](CCC(=O)O)C(=O)O)cc1 [METHOTREXATE],Activity,[11],78%
same,Weight change,[12],-1%
same,Survival days,[13],16
same,Survival days,[14],18
same,Activity,[15],100%
same,Weight change,[16],-5%
same,Survival days,[17],3
same,pIC50,[8],7.92
same,Weight change,[18],-8%
same,Activity,[19],133%
same,Survival days,[20],16
same,Survival days,[21],21
same,Survival days,[22],15
Nc1nc(N)c2nc(CNc3ccc(C(=O)N[C@@H](CCC(=O)O)C(=O)O)cc3)cnc2n1 [AMINOPTERIN],Activity,[23],138%
same,Survival days,[24],12
same,Weight change,[25],1%
same,Survival days,[26],11
same,Activity,[27],50%
same,Survival days,[28],14
same,ID50,[7],0.04 µM
same,Survival days,[29],19
same,Weight change,[30],3%
same,pIC50,[8],8.51
same,Weight change,[31],-12%
same,Activity,[32],75%
same,Survival days,[33],12
